Assays:
[1] = target: T1, Metabotropic glutamate receptor 2 (Homo sapiens, UniProt Q14416); assay: Displacement of [3H]-459477 from human recombinant mGlu2 receptor expressed in AV12 cells after 90 mins by liquid scintillation counting; type: cell-based
[2] = target: T2, Metabotropic glutamate receptor 3 (Homo sapiens, UniProt Q14832); assay: Displacement of [3H]-459477 from human recombinant mGlu3 receptor expressed in AV12 cells after 90 mins by liquid scintillation counting; type: cell-based
[3] = target: T1, Metabotropic glutamate receptor 2; assay: Agonist activity at human recombinant mGlu2 receptor expressed in AV12 cells assessed as stimulation of Ca2+ mobilization after 1 hr by FLIPR assay; type: functional, cell-based
[4] = target: T2, Metabotropic glutamate receptor 3; assay: Agonist activity at human recombinant mGlu3 receptor expressed in AV12 cells assessed as inhibition of forskolin-stimulated cAMP production after 1 hr by fluorescence assay; type: functional, cell-based
[5] = target: T2, Metabotropic glutamate receptor 3; assay: Agonist activity at human recombinant mGlu3 receptor expressed in AV12 cells assessed as stimulation of Ca2+ mobilization after 1.5 hrs by FLIPR assay; type: functional, cell-based
[6] = target: T1, Metabotropic glutamate receptor 2; assay: Agonist activity at human recombinant mGlu2 receptor expressed in AV12 cells assessed as inhibition of forskolin-stimulated cAMP production after 20 min by fluorescence assay
[7] = target: T2, Metabotropic glutamate receptor 3; assay: Antagonist activity at human recombinant mGlu3 receptor expressed in AV12 cells assessed as inhibition of glutamate-stimulated Ca2+ mobilization after 1.5 hrs by FLIPR assay; type: functional, cell-based
[8] = target: T1, Metabotropic glutamate receptor 2; assay: Antagonist activity at human recombinant mGlu2 receptor expressed in AV12 cells assessed as inhibition of glutamate-stimulated Ca2+ mobilization after 1 hr by FLIPR assay; type: functional, cell-based
Procedure, shortened: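 AV12 cells stably co-expressing rat EAAT1, Gα15 and human mGlu2 (Bmax 1.35 pmol/mg), plated 85K/well 24 h ahead in medium with 250 µM L-glutamine. Compounds were dissolved from 10 mM stocks in 0.1N NaOH and run as 10-point 3-fold series. Fluo-3 AM Ca2+ transients were read by FLIPR. Read-out was % inhibition of the EC90 glutamate response, with relative IC50 from a four-parameter logistic fit.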

[9] = target: T2, Metabotropic glutamate receptor 3; assay: Antagonist activity at human recombinant mGlu3 receptor expressed in AV12 cells assessed as reversal of DCG-4-inhibited, forskolin-stimulated cAMP production after 1 hr by fluorescence assay; type: functional, cell-based
[10] = target: T1, Metabotropic glutamate receptor 2; assay: Antagonist activity at human recombinant mGlu2 receptor expressed in AV12 cells assessed as reversal of DCG-4-inhibited, forskolin-stimulated cAMP production after 1 hr by fluorescence assay; type: functional, cell-based
[11] = target: T2, Metabotropic glutamate receptor 3; assay: Agonist activity at wild type human recombinant mGlu3 receptor expressed in AV12 cells assessed as stimulation of Ca2+ mobilization after 1 hr by FLIPR assay; type: functional, cell-based
[12] = target: Metabotropic glutamate receptor 3 (Homo sapiens, UniProt Q14832, D279E); assay: Agonist activity at human recombinant mGlu3 receptor D279E mutant expressed in AV12 cells assessed as stimulation of Ca2+ mobilization after 1 hr by FLIPR assay; type: functional, cell-based
Chain of Metabotropic glutamate receptor 3 (Homo sapiens, UniProt Q14832, D279E) (Q14832 23-879 D279E limits assumed): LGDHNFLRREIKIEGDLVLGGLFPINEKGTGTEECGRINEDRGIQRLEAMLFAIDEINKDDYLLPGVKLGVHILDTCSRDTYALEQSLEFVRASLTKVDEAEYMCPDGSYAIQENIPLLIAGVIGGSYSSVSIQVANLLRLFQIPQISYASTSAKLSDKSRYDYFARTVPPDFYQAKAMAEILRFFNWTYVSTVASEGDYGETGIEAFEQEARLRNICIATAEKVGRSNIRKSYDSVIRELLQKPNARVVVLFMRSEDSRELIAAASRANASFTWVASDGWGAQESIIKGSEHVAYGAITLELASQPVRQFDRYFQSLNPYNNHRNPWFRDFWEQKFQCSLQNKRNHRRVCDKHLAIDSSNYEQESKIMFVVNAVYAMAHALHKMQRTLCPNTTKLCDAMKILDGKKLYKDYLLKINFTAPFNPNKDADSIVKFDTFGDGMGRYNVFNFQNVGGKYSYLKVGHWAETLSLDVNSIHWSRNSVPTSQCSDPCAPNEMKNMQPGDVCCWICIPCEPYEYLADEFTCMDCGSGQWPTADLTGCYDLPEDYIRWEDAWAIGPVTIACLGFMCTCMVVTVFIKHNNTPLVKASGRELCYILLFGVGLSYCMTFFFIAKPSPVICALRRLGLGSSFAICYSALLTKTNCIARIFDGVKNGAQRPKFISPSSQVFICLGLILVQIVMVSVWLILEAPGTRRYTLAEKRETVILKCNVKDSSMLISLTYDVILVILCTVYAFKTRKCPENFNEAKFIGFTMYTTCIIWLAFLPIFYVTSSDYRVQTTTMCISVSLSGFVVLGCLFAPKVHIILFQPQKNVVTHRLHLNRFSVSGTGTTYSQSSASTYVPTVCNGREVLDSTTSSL

[13] = target: Metabotropic glutamate receptor 3 (Homo sapiens, UniProt Q14832, Q306L); assay: Agonist activity at human recombinant mGlu3 receptor Q306L mutant expressed in AV12 cells assessed as stimulation of Ca2+ mobilization after 1 hr by FLIPR assay; type: functional, cell-based
Chain of Metabotropic glutamate receptor 3 (Homo sapiens, UniProt Q14832, Q306L) (Q14832 23-879 Q306L limits assumed): as the sequence (Q14832 23-879 D279E limits assumed) above, with E257D, Q284L counted along it

[14] = target: Metabotropic glutamate receptor 3 (Homo sapiens, UniProt Q14832, D279E/Q306L); assay: Agonist activity at human recombinant mGlu3 receptor D279E and Q306L mutant expressed in AV12 cells assessed as stimulation of Ca2+ mobilization after 1 hr by FLIPR assay; type: functional, cell-based
Chain of Metabotropic glutamate receptor 3 (Homo sapiens, UniProt Q14832, D279E/Q306L) (Q14832 23-879 D279E/Q306L limits assumed): as the sequence (Q14832 23-879 D279E limits assumed) above, with Q284L counted along it

T1 sequence (Q14416 whole entry): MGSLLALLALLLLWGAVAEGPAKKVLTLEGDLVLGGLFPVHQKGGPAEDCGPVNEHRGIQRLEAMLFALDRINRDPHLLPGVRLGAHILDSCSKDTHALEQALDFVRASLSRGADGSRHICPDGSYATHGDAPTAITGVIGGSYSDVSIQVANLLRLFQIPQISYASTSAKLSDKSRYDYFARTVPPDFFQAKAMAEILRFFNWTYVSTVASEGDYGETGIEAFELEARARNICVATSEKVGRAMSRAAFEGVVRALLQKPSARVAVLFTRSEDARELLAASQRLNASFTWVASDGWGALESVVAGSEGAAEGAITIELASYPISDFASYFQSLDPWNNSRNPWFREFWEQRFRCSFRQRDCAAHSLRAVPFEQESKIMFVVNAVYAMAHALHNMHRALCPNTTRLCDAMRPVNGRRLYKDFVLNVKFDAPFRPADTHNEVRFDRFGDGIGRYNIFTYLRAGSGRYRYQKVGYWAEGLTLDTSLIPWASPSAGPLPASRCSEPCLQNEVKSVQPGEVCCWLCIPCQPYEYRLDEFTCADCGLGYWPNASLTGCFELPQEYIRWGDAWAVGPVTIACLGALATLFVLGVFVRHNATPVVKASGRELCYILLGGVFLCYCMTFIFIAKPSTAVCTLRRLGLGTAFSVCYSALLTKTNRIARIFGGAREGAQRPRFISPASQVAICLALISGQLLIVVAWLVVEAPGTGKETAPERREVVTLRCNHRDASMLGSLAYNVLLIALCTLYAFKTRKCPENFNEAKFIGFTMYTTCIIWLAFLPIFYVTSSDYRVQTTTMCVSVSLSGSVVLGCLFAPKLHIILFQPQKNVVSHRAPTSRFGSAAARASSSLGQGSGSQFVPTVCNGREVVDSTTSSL
T2 sequence (Q14832 whole entry): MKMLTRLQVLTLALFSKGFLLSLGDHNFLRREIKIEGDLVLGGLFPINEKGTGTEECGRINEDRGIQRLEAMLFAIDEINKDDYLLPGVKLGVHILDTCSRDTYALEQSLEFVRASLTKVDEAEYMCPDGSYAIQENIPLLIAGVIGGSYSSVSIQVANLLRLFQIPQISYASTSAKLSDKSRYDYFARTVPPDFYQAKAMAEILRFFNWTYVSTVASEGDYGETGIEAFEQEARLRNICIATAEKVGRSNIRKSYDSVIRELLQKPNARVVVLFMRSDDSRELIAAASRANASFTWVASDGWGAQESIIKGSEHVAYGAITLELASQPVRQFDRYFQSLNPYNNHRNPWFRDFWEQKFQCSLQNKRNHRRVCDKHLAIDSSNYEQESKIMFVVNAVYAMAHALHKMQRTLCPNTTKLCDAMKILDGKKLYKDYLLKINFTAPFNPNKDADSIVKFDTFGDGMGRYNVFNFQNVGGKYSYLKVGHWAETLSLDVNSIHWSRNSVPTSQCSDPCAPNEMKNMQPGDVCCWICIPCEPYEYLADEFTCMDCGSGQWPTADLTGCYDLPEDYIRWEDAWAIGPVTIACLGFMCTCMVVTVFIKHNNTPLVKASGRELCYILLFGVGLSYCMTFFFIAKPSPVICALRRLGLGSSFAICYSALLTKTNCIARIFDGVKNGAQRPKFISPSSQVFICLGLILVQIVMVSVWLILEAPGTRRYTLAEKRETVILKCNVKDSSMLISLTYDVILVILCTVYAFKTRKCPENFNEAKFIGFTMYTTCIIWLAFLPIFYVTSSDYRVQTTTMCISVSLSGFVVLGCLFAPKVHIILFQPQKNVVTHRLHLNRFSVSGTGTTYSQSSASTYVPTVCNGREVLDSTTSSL

| Compound | Ki [1] | Ki [2] | EC50 [3] | EC50 [4] | EC50 [5] | EC50 [6] | IC50 [7] | IC50 [8] | IC50 [9] | IC50 [10] | EC50 [11] | EC50 [12] | EC50 [13] | EC50 [14] |
| --- | --- | --- | --- | --- | --- | --- | --- | --- | --- | --- | --- | --- | --- | --- |
| N[C@@]1(C(=O)O)CC[C@H]2[C@H](C(=O)O)[C@H]21 | 71.7 nM | 107 nM | 34.4 nM | 27.9 nM | 140 nM | 7 nM | – | – | – | – | – | – | – | – |
| Cc1nnc(S[C@@H]2C[C@@](N)(C(=O)O)[C@@H]3[C@@H](C(=O)O)[C@@H]32)[nH]1 | 121 nM | 62.4 nM | 39.5 nM | 103 nM | 105 nM | 10.4 nM | – | – | – | – | – | – | – | – |
| N[C@@]1(C(=O)O)C[C@H](Sc2nnc(C(F)F)[nH]2)[C@H]2[C@H](C(=O)O)[C@H]21 | 13.4 nM | 57.5 nM | 6.3 nM | 27.3 nM | > 25000 nM | 0.58 nM | 244 nM | – | – | – | – | – | – | – |
| Cc1nnc(S[C@H]2C[C@@](N)(C(=O)O)[C@@H]3[C@@H](C(=O)O)[C@@H]32)[nH]1 | 171 nM | 79 nM | 146 nM | 96.6 nM | > 25000 nM | 44.3 nM | 3590 nM | – | – | – | – | – | – | – |
| Nc1nnc(S[C@@H]2C[C@@](N)(C(=O)O)[C@@H]3[C@@H](C(=O)O)[C@@H]32)[nH]1 | 67 nM | 58.3 nM | 13 nM | 74 nM | > 25000 nM | 4.5 nM | 94.7 nM | – | – | – | – | – | – | – |
| N[C@@]1(C(=O)O)C[C@@H](Sc2ccccc2)[C@H]2[C@H](C(=O)O)[C@H]21 | 420 nM | 138 nM | > 12500 nM | > 25000 nM | > 25000 nM | – | 7690 nM | > 12500 nM | 1070 nM | – | – | – | – | – |
| N[C@@]1(C(=O)O)C[C@H](Sc2n[nH]c(C(F)(F)F)n2)[C@H]2[C@H](C(=O)O)[C@H]21 | – | 43.1 nM | – | 30.5 nM | > 25000 nM | – | 624 nM | – | – | – | – | – | – | – |
| N[C@@]1(C(=O)O)C[C@@H](Sc2nnc(C(F)(F)F)[nH]2)[C@H]2[C@H](C(=O)O)[C@H]21 | – | 56.7 nM | – | 79.5 nM | 82 nM | – | – | – | 528 nM | – | – | – | – | – |
| CC(C)c1nc(S[C@H]2C[C@@](N)(C(=O)O)[C@@H]3[C@@H](C(=O)O)[C@@H]32)n[nH]1 | 339 nM | 82.7 nM | 242 nM | 77.9 nM | > 25000 nM | 74 nM | 2350 nM | – | – | – | – | – | – | – |
| N[C@@]1(C(=O)O)C[C@H](Sc2c[nH]nn2)[C@H]2[C@H](C(=O)O)[C@H]21 | 111 nM | 65.1 nM | 19 nM | 92.7 nM | > 25000 nM | 5.2 nM | 2790 nM | – | – | – | – | – | – | – |
| CC(C)c1nnc(S[C@@H]2C[C@@](N)(C(=O)O)[C@@H]3[C@@H](C(=O)O)[C@@H]32)[nH]1 | 266 nM | 157 nM | 87.8 nM | 281 nM | > 25000 nM | 16.5 nM | > 12500 nM | – | 859 nM | – | – | – | – | – |
| N[C@@]1(C(=O)O)C[C@@H](Sc2nnc(C(F)F)[nH]2)[C@H]2[C@H](C(=O)O)[C@H]21 | 95.8 nM | 63.2 nM | 53.6 nM | 77.7 nM | > 25000 nM | 11.8 nM | 154 nM | – | 459 nM | – | – | – | – | – |
| N[C@@]1(C(=O)O)C[C@H](Sc2ccccc2)[C@H]2[C@H](C(=O)O)[C@H]21 | 1230 nM | 272 nM | > 25000 nM | > 25000 nM | > 5000 nM | – | 6710 nM | > 12500 nM | – | 15300 nM | – | – | – | – |
| Nc1nnc(S[C@H]2C[C@@](N)(C(=O)O)[C@@H]3[C@@H](C(=O)O)[C@@H]32)[nH]1 | 27.8 nM | 69 nM | 20.1 nM | 112 nM | > 25000 nM | 6.4 nM | 3870 nM | – | – | – | – | – | – | – |
| N[C@@H](CCC(=O)O)C(=O)O [GLUTAMIC ACID] | – | – | – | – | – | – | – | – | – | – | 1000 nM | 4180 nM | 1480 nM | 5120 nM |
| N[C@@]1(C(=O)O)C[C@@H](Sc2c[nH]nn2)[C@H]2[C@H](C(=O)O)[C@H]21 | 142 nM | 259 nM | – | 235 nM | > 25000 nM | 12.4 nM | 5510 nM | – | 2380 nM | – | – | – | – | – |
| N[C@@]1(C(=O)O)C[C@H](Sc2nnc[nH]2)[C@H]2[C@H](C(=O)O)[C@H]21 | 60.4 nM | 126 nM | – | 227 nM | > 25000 nM | 11.2 nM | 3100 nM | – | 4260 nM | – | – | – | – | – |
